Results: ChEMBL document CHEMBL1123822, “Lysosomotropic agents. 7. Broad-spectrum antifungal activity of lysosomotropic detergents” (1987)
Values after ≈ are worked out from the molar mass of the structure shown.

Columns and labels:
Format in all cases: functional
Aspergillus fumigatus = test: The compound was tested for antifungal activity against Aspergillus fumigatus MF4839 using agar dilution assay
Method in brief: (§1)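 Standardized agar dilution in Kimmig agar with 5% glycerol. Lysosomotropic detergents solubilized in 10% Me₂SO. Twofold serial dilutions in sterile distilled water gave final agar concentrations of 128 to 0.06 μg/mL. Stated error ±1 dilution stage.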

Candida tropicalis [1] = test: The compound was tested for antifungal activity against Candida tropicalis MY1012 using agar dilution assay
Method in brief: (§2)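 Standardized agar dilution on Kimmig agar with 5% glycerol. Detergents solubilized in 10% Me2SO; desoxycholate-stabilized amphotericin B diluted and titrated in sterile distilled water. Twofold dilutions in sterile distilled water gave final agar concentrations of 128 to 0.06 μg/mL. Error limit ±1 dilution stage.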

Penicillium [2] = test: The compound was evaluated for zone inhibition against Penicillium sp (MF5016) using disk diffusion assay; 18 Fuzzy edges
Method in brief: (§3)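 Filter-paper disks (6.2 mm) loaded with 25 μL of a 250 μg/mL methanol solution, dried at room temperature, laid on seeded agar and rewet with 25 μL 10% aqueous Me₂SO. Media were unbuffered, pH ca. 4.5–5.6: potato dextrose agar for filamentous fungi, sabouraud dextrose agar for yeasts, unless noted. Inhibition zone diameter read after overnight incubation, ±1 mm. Zone edges scored fuzzy, slightly hazy, hazy or very hazy.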

Saccharomyces cerevisiae [3] = test: The compound was evaluated for mean zone diameter (inhibition) against yeast at the concentration of 1000 ug/mL
Method in brief: (§4)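 Disk diffusion: drug in methanol spotted on 6.2 mm paper disks (25 μL/disk), dried at room temperature, laid on seeded agar, rewet with 25 μL 10% aqueous Me₂SO; zones read after overnight incubation. Unbuffered acidic media (pH ca. 4.5–5.6). Panel of 21 yeasts and 21 filamentous fungi; zones of 0 mm excluded from means.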

Naganishia albida = test: The compound was evaluated for zone inhibition against Cryptococcus albidus MY1070 using disk diffusion assay; 9 very hazy
Method in brief: (§5)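 Disk diffusion: 25 μL of 250 μg/mL drug in methanol on 6.2 mm paper disks, dried at room temperature, placed on seeded agar and rewet with 25 μL 10% aqueous Me₂SO. Zones were read after overnight incubation, ±1 mm. Media were unbuffered, pH ca. 4.5–5.6: potato dextrose agar for filamentous fungi, Sabouraud dextrose for yeasts, unless YNB (76 mM ammonium sulfate, sole nitrogen source) or YED is named. Zone edges were scored fuzzy, slightly hazy, hazy or very hazy.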

Penicillium [4] = test: The compound was evaluated for zone inhibition against Penicillium sp (MF5014) using disk diffusion assay; 17 slightly hazy; method in brief: as §3
Saccharomyces cerevisiae [5] = test: The compound was tested for antifungal activity against Saccharomyces cerevisiae MY1027 using agar dilution assay; method in brief: as §2
Candida albicans [6] = test: The compound was tested for antifungal activity against Candida albicans MY1013 using agar dilution assay; method in brief: as §1
Candida albicans [7] = test: The compound was tested for antifungal activity against Candida albicans MY1058 using agar dilution assay; method in brief: as §1
Penicillium [8] = test: The compound was evaluated for zone inhibition against Penicillium sp (MF5020) using disk diffusion assay; 15 Fuzzy edges; method in brief: as §3
Saccharomyces cerevisiae [9] = test: The compound was evaluated for mean zone diameter (inhibition) against yeast at the concentration of 125 ug/mL
Method in brief: (§6)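 Filter-paper disk diffusion (6.2 mm disks) with drug in methanol at the stated level, 25 μL per disk. Disks were air-dried at room temperature, laid on seeded agar, rewet with 25 μL 10% aqueous Me₂SO and incubated overnight. Media were unbuffered, pH ca. 4.5–5.6. The panel was 21 yeasts and 21 filamentous fungi. Zones of 0 mm were excluded from means.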

Pichia kudriavzevii = test: The compound was tested for antifungal activity against Candida krusei MY1020 using agar dilution assay; method in brief: as §1
Saccharomyces cerevisiae [10] = test: The compound was evaluated for zone inhibition against Saccharomyces cerevisiae MY410 using disk diffusion assay; method in brief: as §3
Trichoderma viride = test: The compound was evaluated for zone inhibition against Trichoderma lignorum (MF3560) using disk diffusion assay; 13 Fuzzy edges; method in brief: as §3
Candida parapsilosis [11] = test: The compound was tested for antifungal activity against Candida parapsilosis MY1009 using agar dilution assay; details: Lodderomyces parapsilosis; method in brief: as §1
Candida parapsilosis [12] = test: The compound was tested for antifungal activity against Candida parapsilosis MY1010 using agar dilution assay; details: Lodderomyces parapsilosis; method in brief: as §1
Saccharomyces cerevisiae [13] = test: The compound was evaluated for zone inhibition against Saccharomyces cerevisiae YED MY34 using disk diffusion assay; 8 slightly hazy; method in brief: as §3
Ustilago maydis = test: The compound was evaluated for zone inhibition against Ustilago zeae (MF1996) using disk diffusion assay; 14 slightly hazy; method in brief: as §3
Kluyveromyces marxianus [14] = test: The compound was evaluated for zone inhibition against Candida pseudotropicalis MY1100 using disk diffusion assay; 19 slightly hazy; method in brief: as §5
Saccharomyces cerevisiae [15] = test: The compound was evaluated for mean zone diameter (inhibition) against yeast at the concentration of 250 ug/mL; method in brief: as §6
Saccharomyces cerevisiae [16] = test: The compound was evaluated for mean zone diameter (inhibition) against yeast at the concentration of 62.5 ug/mL; method in brief: as §6
Aspergillus flavus = test: The compound was tested for antifungal activity against Aspergillus flavus MF0383 using agar dilution assay; method in brief: as §1
Diutina rugosa = test: The compound was tested for antifungal activity against Candida rugosa MY1022 using agar dilution assay; method in brief: as §1
Kluyveromyces marxianus [17] = test: The compound was evaluated for zone inhibition against Kluyveromyces fragilis MY1113 using disk diffusion assay; 15 slightly hazy; method in brief: as §3
Cercospora beticola = test: The compound was evaluated for zone inhibition against Cercospora beticola (MF4608) using disk diffusion assay; 8 hazy; method in brief: as §5
Candida albicans [18] = test: The compound was tested for antifungal activity against Candida albicans MY1055 using agar dilution assay; method in brief: as §1
Papiliotrema laurentii [19] = test: The compound was evaluated for zone inhibition against Cryptococcus laurentii MY1074 using disk diffusion assay; 7 very hazy; method in brief: as §3
Candida albicans [20] = test: The compound was tested for antifungal activity against Candida albicans MY0992 using agar dilution assay; method in brief: as §1
Cryptococcus neoformans [21] = test: The compound was tested for antifungal activity against Cryptococcus neoformans MY1146 using agar dilution assay; method in brief: as §2
Trichoderma = test: The compound was evaluated for zone inhibition against Trichoderma sp (MF4064) using disk diffusion assay; 16 Fuzzy edges; method in brief: as §3
Cephalosporium = test: The compound was evaluated for zone inhibition against Cephalosporium sp (MF4641) using disk diffusion assay; 12 slightly hazy; method in brief: as §5
Cryptococcus neoformans [22] = test: The compound was tested for antifungal activity against Cryptococcus neoformans MY1051 using agar dilution assay; method in brief: as §2
Papiliotrema laurentii [23] = test: The compound was evaluated for zone inhibition against Cryptococcus laurentii MY1077 using disk diffusion assay; 9 hazy; method in brief: as §3
Candida albicans [24] = test: The compound was tested for antifungal activity against Candida stellatoidea MY1017 using agar dilution assay; method in brief: as §2
Candida albicans [25] = test: The compound was tested for antifungal activity against Candida albicans My1029 using agar dilution assay; method in brief: as §1
Fusarium oxysporum = test: The compound was evaluated for zone inhibition against Fusarium oxysporum (MF4014) using disk diffusion assay; 15 Fuzzy edges; method in brief: as §3
Penicillium italicum = test: The compound was tested for antifungal activity against Penicillium italicum MF2819 using agar dilution assay; method in brief: as §2
Rhizomucor miehei = test: The compound was evaluated for zone inhibition against Rhizomucor miehei (MF4784) using disk diffusion assay; 9 hazy; method in brief: as §3
Kluyveromyces marxianus [26] = test: The compound was tested for antifungal activity against Candida pseudotropicalis MY1040 using agar dilution assay; method in brief: as §1
Nakaseomyces glabratus [27] = test: The compound was tested for antifungal activity against Torulopsis glabrata MY1059 using agar dilution assay; method in brief: as §2
Papiliotrema laurentii [28] = test: The compound was evaluated for zone inhibition against Cryptococcus laurentii MY1073 using disk diffusion assay; method in brief: as §5
Candida tropicalis [29] = test: The compound was tested for antifungal activity against Candida tropicalis MY1011 using agar dilution assay; method in brief: as §2
[30] = tested on: Meyerozyma guilliermondii; test: The compound was tested for antifungal activity against Candida guilliermondii MY1019 using agar dilution assay; method in brief: as §1
Saccharomyces cerevisiae [31] = test: The compound was evaluated for mean zone diameter (inhibition) against yeast at the concentration of 500 ug/mL; method in brief: as §4
Ophiostoma ulmi = test: The compound was evaluated for zone inhibition against Ceratocystis ulmi (MF4042) using disk diffusion assay; 12 slightly hazy; method in brief: as §5
Nakaseomyces glabratus [32] = test: The compound was evaluated for zone inhibition against Torulopsis glabrata MY1062 using disk diffusion assay; 7 very hazy; method in brief: as §3
Phoma = test: The compound was evaluated for zone inhibition against Phoma sp (MF4332) using disk diffusion assay; 13 slightly hazy; method in brief: as §3

Structure (SMILES): CCCCCCCCCCCCN1CCOCC1
- MIC (Aspergillus fumigatus): 64 µg/mL (≈ 251 µM)
- MIC (Candida tropicalis [1]): 16 µg/mL (≈ 62.6 µM)
- Inhibition zone (Penicillium [2]): 18 mm
- Inhibition zone (Saccharomyces cerevisiae [3]): 19 mm
- Inhibition zone (Naganishia albida): 9 mm
- Inhibition zone (Penicillium [4]): 17 mm
- MIC (Saccharomyces cerevisiae [5]): 32 µg/mL (≈ 125 µM)
- MIC (Candida albicans [6]): 32 µg/mL (≈ 125 µM)
- MIC (Candida albicans [7]): 32 µg/mL (≈ 125 µM)
- Inhibition zone (Penicillium [8]): 15 mm
- Inhibition zone (Saccharomyces cerevisiae [9]): 10.2 mm
- MIC (Pichia kudriavzevii): 32 µg/mL (≈ 125 µM)
- Inhibition zone (Saccharomyces cerevisiae [10]): 0 mm
- Inhibition zone (Trichoderma viride): 13 mm
- MIC (Candida parapsilosis [11]): 64 µg/mL (≈ 251 µM)
- MIC (Candida parapsilosis [12]): 16 µg/mL (≈ 62.6 µM)
- Inhibition zone (Saccharomyces cerevisiae [13]): 8 mm
- Inhibition zone (Ustilago maydis): 14 mm
- Inhibition zone (Kluyveromyces marxianus [14]): 19 mm
- Inhibition zone (Saccharomyces cerevisiae [15]): 11.4 mm
- Inhibition zone (Saccharomyces cerevisiae [16]): 8.6 mm
- MIC (Aspergillus flavus): 64 µg/mL (≈ 251 µM)
- MIC (Diutina rugosa): 32 µg/mL (≈ 125 µM)
- Inhibition zone (Kluyveromyces marxianus [17]): 15 mm
- Inhibition zone (Cercospora beticola): 8 mm
- MIC (Candida albicans [18]): 32 µg/mL (≈ 125 µM)
- Inhibition zone (Papiliotrema laurentii [19]): 7 mm
- MIC (Candida albicans [20]): 64 µg/mL (≈ 251 µM)
- MIC (Cryptococcus neoformans [21]): 32 µg/mL (≈ 125 µM)
- Inhibition zone (Trichoderma): 16 mm
- Inhibition zone (Cephalosporium): 12 mm
- MIC (Cryptococcus neoformans [22]): 16 µg/mL (≈ 62.6 µM)
- Inhibition zone (Papiliotrema laurentii [23]): 9 mm
- MIC (Candida albicans [24]): 32 µg/mL (≈ 125 µM)
- MIC (Candida albicans [25]): 32 µg/mL (≈ 125 µM)
- Inhibition zone (Fusarium oxysporum): 15 mm
- MIC (Penicillium italicum): 32 µg/mL (≈ 125 µM)
- Inhibition zone (Rhizomucor miehei): 9 mm
- MIC (Kluyveromyces marxianus [26]): 32 µg/mL (≈ 125 µM)
- MIC (Nakaseomyces glabratus [27]): 64 µg/mL (≈ 251 µM)
- Inhibition zone (Papiliotrema laurentii [28]): 0 mm
- MIC (Candida tropicalis [29]): 32 µg/mL (≈ 125 µM)
- MIC [30]: 32 µg/mL (≈ 125 µM)
- Inhibition zone (Saccharomyces cerevisiae [31]): 12.8 mm
- Inhibition zone (Ophiostoma ulmi): 17 mm
- Inhibition zone (Nakaseomyces glabratus [32]): 7 mm
- Inhibition zone (Phoma): 13 mm
